Screening results deposited in PubChem BioAssay by several laboratories.
Furin inh – human furin inhibitors, primary screen, biochemical, fluorescence intensity | P09958 | purified furin, fluorogenic substrate cleavage | inhibition, % at 20 µM or 30 µM | 0.061% of 220,000 active; in the data active = inhibition above about 25%
Cl transport mod – KCC2 cotransporter modulators, thallium flux, primary screen, cell-based, HEK293 KCC2, FluoZin-2 fluorescence, MLSMR | KCC2 cells, thallium flux FluoZin-2 fluorescence | Solute carrier family 12 member 5 (Homo sapiens), Q9H2X9 | AID 1456, 2008 | 2.2% of 190,000 active | B-score of Tl+ flux slope (higher = more flux/activation; lower = inhibition) at 10 µM;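 active = thallium flux slope and its plate-corrected score both differing from the plate sample mean at a set confidence after two filtering rounds, in either direction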;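 note: slope of fluorescence scaled to starting intensity during 10 to 20 s after thallium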
Target sequence (Q9H2X9 whole entry, looked up): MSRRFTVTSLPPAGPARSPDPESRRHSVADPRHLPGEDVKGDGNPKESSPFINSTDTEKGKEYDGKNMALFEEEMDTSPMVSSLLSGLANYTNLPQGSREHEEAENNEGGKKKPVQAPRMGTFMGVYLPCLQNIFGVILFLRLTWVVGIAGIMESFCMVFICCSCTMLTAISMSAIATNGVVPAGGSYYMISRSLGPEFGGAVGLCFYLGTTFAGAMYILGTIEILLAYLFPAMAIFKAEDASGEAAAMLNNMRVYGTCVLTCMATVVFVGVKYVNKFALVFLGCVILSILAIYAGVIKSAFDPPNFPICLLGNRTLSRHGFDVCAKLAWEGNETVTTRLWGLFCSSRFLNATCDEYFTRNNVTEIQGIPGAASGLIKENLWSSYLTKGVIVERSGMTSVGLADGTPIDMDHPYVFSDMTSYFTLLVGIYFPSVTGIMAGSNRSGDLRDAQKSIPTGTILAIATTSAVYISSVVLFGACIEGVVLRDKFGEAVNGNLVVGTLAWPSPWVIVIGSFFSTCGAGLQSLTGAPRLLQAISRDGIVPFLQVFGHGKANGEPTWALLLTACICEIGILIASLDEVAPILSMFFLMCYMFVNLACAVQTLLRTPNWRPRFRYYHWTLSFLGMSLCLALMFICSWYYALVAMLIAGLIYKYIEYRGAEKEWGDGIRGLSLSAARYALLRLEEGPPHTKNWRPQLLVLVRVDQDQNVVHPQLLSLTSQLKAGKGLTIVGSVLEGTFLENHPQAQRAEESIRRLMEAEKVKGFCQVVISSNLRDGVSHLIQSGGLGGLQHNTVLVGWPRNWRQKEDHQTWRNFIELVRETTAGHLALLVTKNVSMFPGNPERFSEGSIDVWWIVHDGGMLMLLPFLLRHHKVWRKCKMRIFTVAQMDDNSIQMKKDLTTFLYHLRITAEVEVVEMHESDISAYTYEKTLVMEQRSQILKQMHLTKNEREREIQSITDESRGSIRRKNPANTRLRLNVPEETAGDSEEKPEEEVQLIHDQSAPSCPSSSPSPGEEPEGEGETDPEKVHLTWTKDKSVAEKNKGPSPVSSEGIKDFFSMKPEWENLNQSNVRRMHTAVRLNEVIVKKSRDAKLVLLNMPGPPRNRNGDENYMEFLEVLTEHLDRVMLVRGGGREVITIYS
NPY Y2 blocker – NPY-Y2 receptor antagonists, primary screen, cell-based | Neuropeptide Y receptor type 2 (Homo sapiens), P49146 | 0.99% of 140,000 active | inhibition, % at 2.7 µM | NPY-Y2 expressing cells, antagonist mode;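 note: 0% = vehicle with agonist challenge and 100% = reference antagonist with challenge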
NPY-Y1 PAM-ag – NPY-Y1 receptor potentiators or agonists, primary screen, cell-based; Neuropeptide Y receptor type 1 (Homo sapiens), P25929; NPY-Y1 expressing cells, potentiator/agonist activation; activation, % at 3.6 µM; 0.37% of 220,000 active; AID 1304, 2008; in the data active = activation above about 33%, passing the limit was not always enough;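 note: cells stimulated with NPY at EC10 then isoproterenol at EC100; 0% = low agonist plus stimulus and 100% = saturating agonist plus stimulus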
NPY-Y2 PAM-ag – NPY-Y2 potentiators or agonists, primary screen, cell-based. AID 1359, 2008. cells expressing NPY-Y2, potentiator/agonist read-out. Neuropeptide Y receptor type 2 (Homo sapiens), P49146. activation, % at 3.6 µM. 0.45% of 220,000 active; in the data active = activation above about 27%;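 note: cells stimulated with NPY near EC25 plus isoproterenol at EC100; 0% = vehicle plus submaximal agonist and 100% = vehicle plus saturating agonist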
NPY Y1 blocker – NPY-Y1 receptor antagonists, primary screen, cell-based; HEK293-CNG Y1 cells, membrane potential fluorescence; NPY at EC95, then isoproterenol; inhibition, % at 3.6 µM; AID 1040, 2008; 1% of 200,000 active;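 active = inhibition above the campaign mean inhibition of all tested compounds plus 3 SD, cut at about 20% in these data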;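 note: 0% = DMSO wells given NPY plus isoproterenol and 100% = isoproterenol alone without NPY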
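Assay system: HEK293 cells with Y1 receptor plus CNG channel | Probe or stimulus: NPY (25 nM), isoproterenol (1 µM), Ro 20-1724 (25 µM) | Timing: Compound incubation 1 h at room temperature, readout 45 min post-stimulation | Measured by: Membrane-potential fluorescent dye readout | Benchmarks: High control isoproterenol alone, low control NPY with isoproterenol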
NPY-Y1 ant conf – NPY-Y1 receptor antagonists, retest of hits, confirmation, HEK293-CNG cells, membrane potential fluorescence, triplicate. shares compounds with NPY Y1 blocker. cAMP; NPY challenge against isoproterenol-raised cAMP. inhibition, % at 3.6 µM. 21% of 1,200 active. AID 1254, 2008; in the data active = inhibition above about 20%;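 note: 0% = vehicle with agonist plus stimulus and 100% = stimulus alone without agonist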
NPY-Y2 antag ct – NPY-Y2 receptor antagonists, selectivity check, confirmation, counter-screen for NPY-Y1 antagonist project, HEK293-CNG cells, membrane potential fluorescence, triplicate; antagonism; cells given NPY, then isoproterenol; inhibition, % at 3.6 µM; shares compounds with NPY Y1 blocker; 28% of 1,200 active; AID 1255, 2008;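 note: 0% = DMSO with agonist challenge and 100% = reference antagonist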
Active calls of the source: *; / = not tested or not shown. The list is not random: actives were taken first. Their share in the collection is about 3.7%. Cut-off read from the data, not from the text of the source, unless noted: active = inhibition above about 17%; inactive = the rest.

SMILES | Furin inh | Cl transport mod | NPY Y2 blocker | NPY-Y1 PAM-ag | NPY-Y2 PAM-ag | NPY Y1 blocker | NPY-Y1 ant conf | NPY-Y2 antag ct
Cc1ccc(OC/C(=N\O)C(C)(C)C)c([N+](=O)[O-])c1 | -16.8 | -2.1 | / | -19.4 | 3.0 | 6.2 | / | /
O=C(COC(=O)CCC(=O)c1ccc(Cl)cc1)NCc1ccco1 | -24.6 | 0.497 | / | -23.7 | -23.5 | 22.1* | 5.2 | 3.6
Cc1cc(C)c2c(CN3CCN(C/C=C/c4ccccc4)CC3)cc(=O)oc2c1 | -10.9 | 0.0872 | 14.6 | -66.7 | -26.5 | 25.1* | 15.9 | 17.9*
CN(C)c1ccnc(N(Cc2ccccc2)Cc2ccccc2)c1C#N | -2.2 | -1.37 | 8.2 | -33.0 | -30.9 | 38.7* | 47.8* | 82.9*
COc1ccc(CC2(CO)CCN(CC3=CC[C@H]4C[C@@H]3C4(C)C)CC2)cc1 | -23.2 | -0.354 | / | -0.7 | -7.5 | 22.2* | 11.3 | 12.4
CCC(=O)N(CCC(Cc1ccccc1)c1ccc2c(c1)OCO2)Cc1ccccc1F (configuration not stated) | 7.8 | 0.618 | 16.2 | -18.2 | -7.5 | 47.0* | 19.4 | 12.1
COc1cccc(NC(=O)c2ccccc2-c2nc(-c3ccccc3)no2)c1 | -16.2 | / | 14.7 | -64.4 | -44.7 | 26.1* | 11.6 | 9.3
Nc1ncnc2c1ncn2[C@@H]1O[C@H](CO)[C@@H](O)[C@H]1O | -21.6 | 0.0961 | 2.5 | 10.6 | 10.7 | -4.9 | / | /
Cc1ccccc1OCC(=O)N/N=C/C=C/c1ccccc1 | -19.1 | -1.01 | / | -8.8 | -6.7 | 0.7 | / | /
O=C(O)CCCCCCC1C(=O)NC(=O)N1CCC(O)C1CCCCC1 (configuration not stated) | -13.3 | -1.82 | 5.4 | -50.1 | -2.3 | 24.4* | 28.2* | 20.9*
CCCCOc1ccc(CC(=O)NO)cc1 | -16.2 | -0.714 | -0.7 | -19.1 | 7.8 | 37.9* | -0.5 | 2.2
CCn1cc(C(=O)NC(=S)Nc2cccc(O)c2)cn1 | -12.4 | 0.0483 | 2.5 | 2.9 | -2.4 | -0.9 | / | /
CCc1ccccc1NC(=O)c1ccc(CN2CCC(Cc3ccccc3)CC2)cc1 | -24.4 | -0.837 | 12.7 | -0.9 | 6.4 | 7.2 | / | /
O=C(O)CC1=C(Nc2ccccc2)C(=O)N(c2ccccc2)C1c1ccc(Br)cc1 (configuration not stated) | -18.3 | / | / | 13.5 | 8.9 | -1.4 | / | /
O=C(O)c1cccc(N/N=C/C2=C(Cl)c3cc(Cl)ccc3SC2)c1 | -3.1 | -2.47 | / | -11.7 | -1.4 | 6.6 | / | /
CCc1cccc(CC)c1NC(=O)Cn1c(-c2ccc(F)cc2)noc1=O | -7.0 | 0.102 | / | -6.6 | -12.4 | 30.3* | 16.7 | 5.9
O=C(NNc1nc2ccccc2s1)c1ccccc1F | -2.8 | 0.175 | 0.2 | -0.1 | -3.8 | 0.2 | / | /
CC(Sc1c[nH]c2ccccc12)C(=O)O (configuration not stated) | -14.4 | -0.00517 | 10.0 | -42.0 | -16.5 | 27.5* | 5.1 | 4.0
CCNC(=O)NC(=O)COC(=O)C1CSC2(C)CCC(=O)N12 (configuration not stated) | -28.7 | 0.821 | / | -3.1 | -13.7 | 7.4 | / | /
CS(=O)(=O)c1ccc2nc(NC(=O)c3ccc(=O)[nH]c3)sc2c1 | -27.6 | -0.647 | / | 3.3 | 1.0 | / | / | /
COc1ccc([N+](=O)[O-])cc1NC(=O)CCCOc1ccccc1 | -3.5 | -0.518 | 13.3 | -3.5 | 12.3 | 2.9 | / | /
CC(C)(C)NCC(=O)N/N=C/c1ccc(OCc2ccccc2)cc1 | -19.5 | 0.299 | / | -34.9 | -32.9 | 25.1* | 20.8* | 30.9*
Cc1cnc(NC(=O)c2cc3ccccc3o2)s1 | -8.2 | -0.597 | / | 3.7 | 12.1 | -7.6 | / | /
CC(C)c1ccc(SCc2noc(C(=O)NCC3CCCO3)c2C(=O)O)cc1 (configuration not stated) | -20.8 | 0.0017 | 9.1 | -14.4 | -37.9 | 23.9* | 10.2 | 10.0
O=C(COc1ccccc1)Nc1cccc(-c2nc3cc4ccccc4cc3[nH]2)c1 | -12.5 | 0.208 | 0.4 | -17.1 | -7.9 | -5.4 | / | /
SMILES | Furin inh | Cl transport mod | NPY Y2 blocker | NPY-Y1 PAM-ag | NPY-Y2 PAM-ag | NPY Y1 blocker | NPY-Y1 ant conf | NPY-Y2 antag ct
O=C1NC(c2cccc([N+](=O)[O-])c2)Oc2ccccc21 (configuration not stated) | -20.9 | -0.276 | / | -12.7 | 2.9 | 1.4 | / | /
Nc1nc(-c2ccccn2)nc(N)c1Cc1ccc(Cl)cc1Cl | -12.2 | 0.156 | / | 0.9 | -9.7 | 4.5 | / | /
Cc1cccc(OCc2n(CC(=O)OC3CC(C)CCC3C(C)C)c3ccccc3[n+]2C)c1 (configuration not stated) | -9.3 | 0.913 | / | -48.5 | -24.7 | 28.5* | 24.1* | 38.9*
CCc1ccc2nc(NC(=O)CCCc3cccs3)sc2c1 | -20.0 | -0.0457 | 6.5 | -39.1 | -21.2 | 23.5* | 11.1 | 8.1
O=C(COC(=O)c1ccc(Br)cc1)Nc1ccccc1Br | -4.6 | 1.03 | / | -26.6 | -6.0 | 4.3 | / | /
Cc1cc(C)cc(OCC(=O)Nc2ccc3c(c2)C(=O)c2ccccc2C3=O)c1 | -24.6 | 0.213 | 1.7 | 5.8 | 2.6 | -5.4 | / | /
COc1cc2c(cc1OC)C(c1cccs1)N(C(=O)c1cccc(S(=O)(=O)N(C)C)c1)CC2 (configuration not stated) | -8.6 | -2.85 | / | 0.4 | -31.8 | / | / | /
CCOC(=O)c1ccc(Nc2nc(C(=O)OCC)nc3ccccc23)cc1 | 6.0 | -0.803 | -0.1 | 7.7 | -2.9 | 1.7 | / | /
CC(=O)N1CCN(c2ccccc2NC(=O)Cc2ccc(Cl)cc2)CC1 | -12.8 | -2.13 | / | -5.0 | -2.4 | 4.3 | / | /
CC(C)=C(NC(=O)c1ccccc1)C(=O)N1CCOCC1 | -30.0 | 0.853 | 2.2 | 12.6 | 13.5 | 22.4* | -2.3 | -0.3
CCn1c(SCc2ccc(C#N)cc2)nnc1-c1cccc(Cl)c1 | -8.1 | 0.159 | 4.9 | -23.9 | -2.4 | 4.1 | / | /
COCc1nnc(SCC(=O)Nc2cccc(Cl)c2C)n1-c1ccccc1 | -16.5 | 0.23 | 1.8 | 6.5 | 0.3 | 2.9 | / | /
Fc1ccccc1C1c2[nH]c3ccccc3c2CCN1Cc1cccn1-c1ncccn1 (configuration not stated) | -20.7 | -0.74 | / | -20.6 | -48.8 | 29.2* | 8.3 | 14.1
COc1cc2cc(C(=O)O)n(C)c2c(OC)c1OC | -14.9 | 0.895 | 8.4 | -12.2 | 3.4 | 25.3* | 3.5 | 3.4
CCCCN(C)CCn1c(=S)[nH]c2ncccc2c1=O | -3.5 | 2.95 | 4.3 | 6.8 | -1.5 | 12.4 | / | /
